Legend:
[1] = system: HDAC6 compared with Class I HDACs; conditions: 42; cited from earlier work
[2] = system: cisplatin-induced mechanical allodynia; experiment: Von Frey test, cisplatin-induced mechanical allodynia in mice; format: in vivo
[3] = system: tibial nerve mitochondrial respiration; experiment: Mitochondrial bioenergetics; format: in vivo, mice
Outline: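 Tibial nerves were run in an islet-capture XF24 plate in XF medium with 5.5 mM glucose, 0.5 mM pyruvate and 1 mM glutamine. Oligomycin (12 μM), FCCP (20 μM) and rotenone/antimycin A (20 μM each) were injected in sequence, with 4 cycles (3-min mix/3-min wait/4-min measure) at baseline and after each injection. Basal, ATP-linked, proton leak, maximal and non-mitochondrial OCR were derived.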

[4] = system: IENF density; experiment: Intra-epidermal nerve fiber; format: in vivo, mice
Outline: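 Plantar hind-paw biopsies were cut as 25 μm frozen sections and stained for PGP9.5 and collagen IV, then imaged by confocal. IENFs crossing the dermal–epidermal junction were counted per mm of epidermis. Five random images per mouse, 4 mice/group, blinded analysis.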

[5] = system: rat DRG neurons; experiment: Mitochondrial movement in cultured DRG neurons; format: cell-based; conditions: rat DRG neuron cultures, 3 hours
Outline: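 Commercial DRG neurons were cultured 5–7 days, then given BacMam 2.0 GFP mitochondrial label 24 h before treatment. […] Live imaging was done at 37°C in CO2-independent Hibernate E medium that still contained the drugs, and mitochondrial movement was scored.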

[6] = system: DRG neurons; experiment: Mitochondrial bioenergetics in DRG neurons isolated from treated mice; format: in vivo
Outline: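 Cells were cultured overnight in an XF24 plate in Ham's F10 + N2, switched to XF medium 1 h before the run. Injections: oligomycin 2 μM, FCCP 4 μM, rotenone/antimycin A 2 μM each. Cycles: 2-min mix/3-min wait/2-min measure ×3. OCR was normalised to protein; basal, ATP-linked, leak and maximal respiration were derived.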

[7] = system: paclitaxel-induced mechanical allodynia; experiment: Von Frey test, paclitaxel-induced mechanical allodynia in rats; format: in vivo; conditions: 3 mg/kg oral twice daily for 7 days, last day tested
[8] = system: histone acetylation in SK-N-BE2 cells; experiment: Western blot of histone acetylation; format: cell-based; conditions: 5 hours, 3 nM to 10 μM
Outline: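 SK-N-BE2 cells at 70% confluence were treated 5 h with test compound at 3 nM–10 μM final, with DMSO 0.1% total. Cells were washed in cold PBS and lysed in RIPA with protease inhibitors/PMSF, 10 min on ice. Lysates were sonicated and centrifuged. Supernatants were immunoblotted for histone H2BK5ac (rabbit polyclonal) and acetylated α-tubulin (mouse monoclonal).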

[9] = system: α-tubulin acetylation in SK-N-BE2 cells; experiment: Western blot of acetylated α-tubulin in SK-N-BE2 cells; format: cell-based; conditions: 5 hours
Outline: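 SK-N-BE2 cells grown to 70% confluence, then exposed 5 h to test compound in DMSO (0.1% DMSO final in all wells). Cells PBS-washed, lysed in cold RIPA buffer with protease inhibitors and PMSF, sonicated, and centrifuged. Supernatants immunoblotted for acetylated α-tubulin (mouse monoclonal) and, as a non-HDAC6 substrate, histone H2BK5ac (rabbit polyclonal).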

[10] = In vivo pharmacokinetics in mice; conditions: 5 mg/kg i.p.
Outline: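 Mice were fasted overnight and given a single 5 mg/kg i.p. dose in 10% dimethylacetamide + 10% Solutol HS 15 in saline. Retro-orbital blood was taken at 5, 15, 30 min and 1, 2, 4, 8, 24 h. Plasma was spun at 2,000 × g, 5 min, 4°C. Levels were measured by LC-MS/MS against a standard curve in mouse plasma, then PK parameters calculated; n=3/group.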

[11] = system: cisplatin-induced numbness; experiment: Adhesive removal test; format: in vivo; conditions: mice, treatment starting after 2 rounds of cisplatin, tested in week 5
Outline: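 Test compound in 20% 2-hydroxypropyl-β-cyclodextrin + 0.5% hydroxypropyl methylcellulose in water, given i.p. at 3 or 10 mg/kg. A round adhesive patch was placed on the plantar hind paws. Time to a behavioural response (shaking, attempted removal) was recorded within a 15-minute test.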

[12] = system: Cox IV, SDHA and VDAC; experiment: Western blot of mitochondrial proteins in tibial nerves; format: in vivo, mice; conditions: 2 rounds of cisplatin and 11 injections
[13] = system: cisplatin-induced spontaneous pain; conditions: cisplatin-treated mice, 2 weeks of daily treatment
[14] = system: GFAP expression; experiment: GFAP immunofluorescence in spinal cord dorsal horn; format: in vivo; conditions: cisplatin-treated mice, 3 doses of 10 mg/kg
[15] = system: HDAC1-9; experiment: HDAC enzyme assays, other isoforms; format: biochemical
Outline: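 Test compound was diluted in 50 mM HEPES pH 7.4, 100 mM KCl, 0.001% Tween-20, 0.05% BSA and 20 μM TCEP, then preincubated 24 h with recombinant HDAC enzyme. Substrate at Km, with trypsin, was then added: acetyl-lysine tripeptide for HDAC1/2/3/6, trifluoroacetyl-lysine tripeptide for HDAC4/5/7/8/9. […] release was read over 30 min and the linear rate taken. IC50 came from a 4-parameter fit.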

[16] = system: α-tubulin acetylation; experiment: Western blot of acetylated α-tubulin in tibial nerves; format: in vivo; conditions: mice, saline or cisplatin followed by 11 doses
Outline: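 Tibial nerves were first run in an XF24 OCR assay (XF medium with 5.5 mM glucose, 0.5 mM pyruvate, 1 mM glutamine). The same nerves were then western-blotted for acetylated α-tubulin with a rabbit monoclonal.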

O=C(CCCCCCNC(=O)c1cnc(N(c2ccccc2)c2ccccc2)nc1)NO [ACY-1215, Ricolinostat, reference compound]
selectivity against HDAC6 compared with Class I HDACs [1]: over 10 fold
persistence of the beneficial effect after completion of treatment ([2]; 30 mg/kg oral daily for two weeks, last time point tested): still present one week after completion of treatment

N.N.[Cl][Pt][Cl] [cisplatin, Cisplatin, reference compound]
mitochondrial respiration in tibial nerves ([3]; mice, 2 cycles of cisplatin 2.3 mg/kg i.p. x 5 days): significantly decreased mitochondrial respiration
IENF density in plantar surface of the paw ([4]; mice, 2 cycles of cisplatin): reduced the IENF density
percentage of moving mitochondria ([5]; cisplatin 80 μM, vs vehicle): decreased the percentage of moving mitochondria
mitochondrial bioenergetics in DRG neurons ([6]; mice, 2 rounds of cisplatin): overall decrease in mitochondrial bioenergetics

ACY-1083
persistence of the protective effect after the last dose [7]: ≥ 3 days
mitochondrial respiration in tibial nerve of cisplatin-treated mice ([3]; 2 cycles of cisplatin followed by 11 doses): normalized all aspects of the cisplatin-induced decrease in mitochondrial respiration
mitochondrial bioenergetics in tibial nerve, treatment alone ([3]; mice without cisplatin, 11 doses): did not have any effect on mitochondrial bioenergetics
concentration at which an effect on histone acetylation is evident [8]: 10 µM
selectivity towards HDAC6 in cells (α-tubulin vs histone acetylation) [9]: over 300 fold
concentration at which the increase in α-tubulin acetylation starts ([9]; 3 nM to 10 μM): 30 nM
biologically active plasma exposure after dosing [10]: 8 hours
half-life (T1/2) [10]: 3.5 h
maximum plasma concentration (Cmax) [10]: 0.936 µg/mL
cisplatin-induced numbness: time to respond to adhesive patch [11]: normalized the response time
Cox IV levels in tibial nerve of cisplatin-treated mice [12]: normalized Cox IV levels
IENF density in cisplatin-treated mice, prolonged regimen ([4]; 2 cycles of cisplatin and 11 doses): completely reversed the cisplatin-induced loss of IENFs
IENF density in cisplatin-treated mice, short-term treatment ([4]; short-term treatment): had no effect on IENF density
spontaneous pain: preference for retigabine-paired light chamber [13]: did not develop a preference for the retigabine-paired light chamber
percentage of moving mitochondria, co-administration with cisplatin ([5]; 100 nM with cisplatin 80 μM): prevented this cisplatin-induced decrease in mitochondrial transport
mitochondrial bioenergetics in DRG neurons of cisplatin-treated mice ([6]; 2 rounds of cisplatin and 11 injections): did not detect a similar recovery
mitochondrial bioenergetics in DRG neurons, treatment alone ([6]; mice without cisplatin, either time point): did not have any effect on mitochondrial bioenergetics in DRG neurons
mitochondrial bioenergetics in DRG neurons of cisplatin-treated mice ([6]; two weeks of treatment, 2 weeks after the last dose): significant recovery of mitochondrial bioenergetics
mechanical sensitivity in the absence of cisplatin treatment ([2]; 10 mg/kg): did not alter mechanical sensitivity
time after the first dose at which the effect was first detected ([2]; 10 mg/kg i.p.): 24 h
effect of a second round of 7 daily injections on mechanical allodynia ([2]; 10 mg/kg, 7 days, 7 days rest): transiently reversed cisplatin-induced mechanical allodynia again
prevention of development of mechanical allodynia ([2]; administered i.p. 1 hour prior to each dose of cisplatin): capable of preventing the development of mechanical allodynia
GFAP expression in dorsal horn of spinal cord [14]: normalized GFAP expression to levels comparable to saline-treated animals
inhibitory activity against other enzymes [15]: negligible inhibitory activity against other enzymes
selectivity for HDAC6 over all other HDAC isoforms tested ([15]; HDAC1-9): 260 fold
α-tubulin acetylation in tibial nerves [16]: increased α-tubulin acetylation
